# How the values were obtained:
# [1] = Growth inhibition of human EKVX cells after 48 hrs by sulforhodamine B assay; type: functional
# Method in brief: (§1)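 NCI 60-cell-line screen. Compounds tested at five 10-fold dilutions from 10^-4 to 10^-8 M. Cells exposed for the last 48 h of a 72 h incubation, growth estimated by sulforhodamine B protein assay. GI50 is the concentration giving 50% growth inhibition. Values beyond the tested range are expressed as greater or lesser than the extreme concentration.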
# [2] = Growth inhibition of human NCI-ADR-RES cells after 48 hrs by sulforhodamine B assay; type: functional; method in brief: as §1
# [3] = test system: MDA-MB-435; test: Growth inhibition of human MDA-MB-435 cells after 48 hrs by sulforhodamine B assay; type: functional; conditions: MDA-MB-435, 48 h; method in brief: as §1
# [4] = test system: MDA-MB-468; test: Growth inhibition of human MDA-MB-468 cells after 48 hrs by sulforhodamine B assay; type: functional; conditions: MDA-MB-468, 48 h; method in brief: as §1
# [5] = test system: MCF7; test: Growth inhibition of human MCF7 cells after 48 hrs by sulforhodamine B assay; type: functional; conditions: MCF7, 48 h; method in brief: as §1
# [6] = test system: UACC-62; test: Growth inhibition of human UACC62 cells after 48 hrs by sulforhodamine B assay; type: functional; conditions: UACC-62, 48 h
# [7] = test system: ACHN; test: Growth inhibition of human ACHN cells after 48 hrs by sulforhodamine B assay; type: functional; method in brief: as §1
# [8] = Growth inhibition of human RXF393 cells after 48 hrs by sulforhodamine B assay; type: functional; conditions: RXF 393, 48 h
# [9] = Growth inhibition of human HOP92 cells after 48 hrs by sulforhodamine B assay; type: functional; conditions: HOP-92, 48 h; method in brief: as §1
# [10] = test system: OVCAR-4; test: Growth inhibition of human OVCAR4 cells after 48 hrs by sulforhodamine B assay; type: functional; conditions: OVCAR-4, 48 h; method in brief: as §1
# [11] = test system: NCI-H322M; test: Growth inhibition of human NCI-H322M cells after 48 hrs by sulforhodamine B assay; type: functional; method in brief: as §1
# [12] = test system: MT4; test: Antiproliferative activity against human MT4 cells after 96 hrs by MTT assay; type: functional, cell-based; conditions: MT4, 96 h
# Method in brief: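 Exponentially growing MT-4 cells (CD4+ human T-cells carrying integrated HTLV-1 genome), seeded at 1×10^5 cells/mL in RPMI-1640 with 10% FCS and antibiotics. Serial dilutions of compound (DMSO stock 100 mM, diluted in medium), 37 °C, 5% CO₂, 96 h. Viability read by MTT. 50% inhibition versus untreated controls by linear regression. Mean ± SD of three independent determinations.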
# [13] = test system: SNB-19; test: Growth inhibition of human SNB19 cells after 48 hrs by sulforhodamine B assay; type: functional; conditions: SNB-19, 48 h
# [14] = test system: MDA-MB-231; test: Growth inhibition of human MDA-MB-231 cells after 48 hrs by sulforhodamine B assay; type: functional; conditions: MDA-MB-231, 48 h; method in brief: as §1
# [15] = test system: CAKI-1; test: Growth inhibition of human CAKI-1 cells after 48 hrs by sulforhodamine B assay; type: functional; conditions: CAKI-1, 48 h; method in brief: as §1
# [16] = test system: T47D; test: Growth inhibition of human T47D cells after 48 hrs by sulforhodamine B assay; type: functional
# [17] = test system: NCI-H23; test: Growth inhibition of human NCI-H23 cells after 48 hrs by sulforhodamine B assay; type: functional; conditions: NCI-H23, 48 h; method in brief: as §1
# [18] = test system: 786-0; test: Growth inhibition of human 786-0 cells after 48 hrs by sulforhodamine B assay; type: functional; conditions: 786-0, 48 h; method in brief: as §1
# [19] = test system: SN12C; test: Growth inhibition of human SN12C cells after 48 hrs by sulforhodamine B assay; type: functional
# [20] = test system: NCI-H460; test: Growth inhibition of human NCI-H460 cells after 48 hrs by sulforhodamine B assay; type: functional; conditions: NCI-H460, 48 h; method in brief: as §1
# [21] = Growth inhibition of human BT549 cells after 48 hrs by sulforhodamine B assay; type: functional; conditions: BT-549, 48 h; method in brief: as §1
# [22] = Growth inhibition of human LOXIMVI cells after 48 hrs by sulforhodamine B assay; type: functional; conditions: LOX IMVI; method in brief: as §1
# [23] = Growth inhibition of human RPMI8226 cells after 48 hrs by sulforhodamine B assay; type: functional; conditions: RPMI-8226, 48 h
# [24] = test system: UO-31; test: Growth inhibition of human UO31 cells after 48 hrs by sulforhodamine B assay; type: functional; conditions: UO-31, 48 h
# [25] = Growth inhibition of human Hs 578T cells after 48 hrs by sulforhodamine B assay; type: functional; method in brief: as §1
# [26] = Growth inhibition of human SF539 cells after 48 hrs by sulforhodamine B assay; type: functional; conditions: SF-539, 48 h
# [27] = Growth inhibition of human HCC2998 cells after 48 hrs by sulforhodamine B assay; type: functional; conditions: HCC 2998, 48 h; method in brief: as §1
# [28] = test system: A498; test: Growth inhibition of human A498 cells after 48 hrs by sulforhodamine B assay; type: functional; conditions: A498, 48 h; method in brief: as §1
# [29] = test system: SF-268; test: Growth inhibition of human SF268 cells after 48 hrs by sulforhodamine B assay; type: functional; conditions: SF-268, 48 h
# [30] = test system: NCI-H522; test: Growth inhibition of human NCI-H522 cells after 48 hrs by sulforhodamine B assay; type: functional; conditions: NCI-H522, 48 h; method in brief: as §1
# [31] = test system: A549; test: Growth inhibition of human A549 cells after 48 hrs by sulforhodamine B assay; type: functional; conditions: A549, 48 h; method in brief: as §1
# [32] = test system: IGROV-1; test: Growth inhibition of human IGROV1 cells after 48 hrs by sulforhodamine B assay; type: functional; conditions: IGROV-1, 48 h; method in brief: as §1
# [33] = test system: HOP-62; test: Growth inhibition of human HOP62 cells after 48 hrs by sulforhodamine B assay; type: functional; conditions: HOP-62, 48 h; method in brief: as §1
# [34] = test system: OVCAR-8; test: Growth inhibition of human OVCAR8 cells after 48 hrs by sulforhodamine B assay; type: functional; conditions: OVCAR-8, 48 h
# [35] = test system: HCT-116; test: Growth inhibition of human HCT116 cells after 48 hrs by sulforhodamine B assay; type: functional; conditions: HCT-116, 48 h; method in brief: as §1
# [36] = test system: SW-620; test: Growth inhibition of human SW620 cells after 48 hrs by sulforhodamine B assay; type: functional; conditions: SW-620, 48 h
# [37] = test system: U-251; test: Growth inhibition of human U251 cells after 48 hrs by sulforhodamine B assay; type: functional; conditions: U-251, 48 h
# [38] = test system: Malme-3M; test: Growth inhibition of human MALME-3M cells after 48 hrs by sulforhodamine B assay; type: functional; method in brief: as §1
# [39] = test system: HCT-15; test: Growth inhibition of human HCT15 cells after 48 hrs by sulforhodamine B assay; type: functional; conditions: HCT-15, 48 h; method in brief: as §1
# [40] = test system: M14; test: Growth inhibition of human M14 cells after 48 hrs by sulforhodamine B assay; type: functional; conditions: M14, 48 h; method in brief: as §1
# [41] = test system: SK-MEL-2; test: Growth inhibition of human SK-MEL-2 cells after 48 hrs by sulforhodamine B assay; type: functional; conditions: SK-MEL-2, 48 h
# [42] = test system: CCRF-CEM; test: Growth inhibition of human CCRF-CEM cells after 48 hrs by sulforhodamine B assay; type: functional; method in brief: as §1
# [43] = test system: UACC-257; test: Growth inhibition of human UACC257 cells after 48 hrs by sulforhodamine B assay; type: functional; conditions: UACC-257, 48 h
# [44] = test system: OVCAR-3; test: Growth inhibition of human OVCAR3 cells after 48 hrs by sulforhodamine B assay; type: functional; conditions: OVCAR-3, 48 h; method in brief: as §1
# [45] = Growth inhibition of human SF295 cells after 48 hrs by sulforhodamine B assay; type: functional; conditions: SF-295, 48 h
# [46] = test system: SK-OV-3; test: Growth inhibition of human SKOV3 cells after 48 hrs by sulforhodamine B assay; type: functional; conditions: SK-OV-3, 48 h
# [47] = test system: DU-145; test: Growth inhibition of human DU145 cells after 48 hrs by sulforhodamine B assay; type: functional; conditions: DU-145, 48 h; method in brief: as §1
# [48] = test system: SK-MEL-28; test: Growth inhibition of human SK-MEL-28 cells after 48 hrs by sulforhodamine B assay; type: functional; conditions: SK-MEL-28, 48 h
# [49] = test system: NCI-H226; test: Growth inhibition of human NCI-H226 cells after 48 hrs by sulforhodamine B assay; type: functional; conditions: NCI-H226, 48 h; method in brief: as §1
# [50] = test system: TK-10; test: Growth inhibition of human TK10 cells after 48 hrs by sulforhodamine B assay; type: functional; conditions: TK-10, 48 h
# [51] = test system: KM12; test: Growth inhibition of human KM12 cells after 48 hrs by sulforhodamine B assay; type: functional; conditions: KM12, 48 h; method in brief: as §1
# [52] = Growth inhibition of human COLO205 cells after 48 hrs by sulforhodamine B assay; type: functional; conditions: COLO 205, 48 h; method in brief: as §1
# [53] = test system: SNB-75; test: Growth inhibition of human SNB75 cells after 48 hrs by sulforhodamine B assay; type: functional; conditions: SNB-75, 48 h
# [54] = test system: HT-29; test: Growth inhibition of human HT-29 cells after 48 hrs by sulforhodamine B assay; type: functional; conditions: HT-29, 48 h; method in brief: as §1
# [55] = test system: PC-3; test: Growth inhibition of human PC3 cells after 48 hrs by sulforhodamine B assay; type: functional; conditions: PC-3, 48 h
structure (smiles),measurement,setting,value
N#C/C(=C\c1c(-c2ccccc2)[nH]c2ccccc12)C(=O)c1ccccc1,GI50,[1],10 µM
same,GI50,[2],3.1 µM
same,GI50,[3],0.37 µM
same,GI50,[4],5.6 µM
same,GI50,[5],4 µM
same,GI50,[6],3.6 µM
same,GI50,[7],7.2 µM
same,GI50,[8],9.6 µM
same,GI50,[9],4.5 µM
same,GI50,[10],65.3 µM
same,GI50,[11],3.8 µM
same,EC50,[12],0.5 µM
same,GI50,[13],16.8 µM
same,GI50,[14],13.2 µM
same,GI50,[15],2.5 µM
same,GI50,[16],5.3 µM
same,GI50,[17],16 µM
same,GI50,[18],16.5 µM
same,GI50,[19],5.7 µM
same,GI50,[20],4.5 µM
same,GI50,[21],3 µM
same,GI50,[22],7.4 µM
same,GI50,[23],2.4 µM
same,GI50,[24],30.5 µM
same,GI50,[25],6.3 µM
same,GI50,[26],6 µM
same,GI50,[27],14.5 µM
same,GI50,[28],15.3 µM
same,GI50,[29],5.7 µM
same,GI50,[30],4 µM
same,GI50,[31],7.6 µM
same,GI50,[32],2.5 µM
same,GI50,[33],16.3 µM
same,GI50,[34],2.2 µM
same,GI50,[35],5.3 µM
same,GI50,[36],3 µM
same,GI50,[37],4.7 µM
same,GI50,[38],12.3 µM
same,GI50,[39],3.5 µM
same,GI50,[40],4.8 µM
same,GI50,[41],35.2 µM
same,GI50,[42],7.3 µM
same,GI50,[43],10.9 µM
same,GI50,[44],2.4 µM
same,GI50,[45],3 µM
same,GI50,[46],15.2 µM
same,GI50,[47],5.2 µM
same,GI50,[48],12 µM
same,GI50,[49],6.8 µM
same,GI50,[50],11.1 µM
same,GI50,[51],2 µM
same,GI50,[52],5 µM
same,GI50,[53],3.2 µM
same,GI50,[54],3.4 µM
same,GI50,[55],3.5 µM

# — ChEMBL document CHEMBL3616442, “Unconventional Knoevenagel-type indoles: Synthesis and cell-based studies for the identification of pro-apoptotic agents” (Eur J Med Chem, 2015)
